Data set [1] in a line: Selectivity index, ratio of IC50 for human ARPE19 cells to IC50 for cisplatin-resistant human A2780/CP70 cells. The settings on record: ARPE19 cells versus cisplatin-resistant A2780/CP70 cells, read-out: Ratio IC50. The class given is toxicity.
Data set [2] concerns A2780. Put plainly: Antiproliferative activity against cisplatin-sensitive human A2780 cells measured after 96 hrs by MTT assay. The class given is functional, cell-based. Conditions: for IC50: A2780, 96 h. Put shortly: (§1)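 Cells kept in DMEM or RPMI 1640 with 10% FBS and 5% penicillin-streptomycin at 37 °C, 5% CO2, seeded at 1 x 10⁴ cells/mL and left 24 h to adhere. Compounds or vehicle added over a concentration range for 96 h, then MTT 4 h; formazan dissolved in DMSO, absorbance read at 540 nm relative to control. IC50 given as mean ± SD of three independent experiments in duplicate.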

Data set [3] is described as follows: (§2) Antiproliferative activity against cisplatin-resistant human A2780/CP70 cells measured after 96 hrs by MTT assay. The settings on record: A2780/CP70, 96 h. The class given is functional. Put shortly: as §1
Data set [4] relates to A2780. Nature of the data set: Cell cycle arrest in cisplatin-sensitive human A2780 cells assessed as increase in accumulation at sub-G0/G1 phase at 5 to 10 uM after 48 hrs by DAPI-staining based assay. The class given is functional. The method, boiled down:
(§3)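 A2780 cells seeded in T25 flasks, 24 h at 37 °C, then exposed 48 h to vehicle or compound at several concentrations. 1 x 10⁶ cells/mL spun at 400 g for 5 min, resuspended in lysis buffer with DAPI, 5 min at 37 °C, then stabilization buffer added. DNA content read by image cytometry to give sub-G1, G0/G1, S and G2 fractions; mean ± s.e. mean, n = 2.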

For data set [5], the system named is A2780. Nature of the data set: Cell cycle arrest in cisplatin-sensitive human A2780 cells assessed as increase in DNA fragmentation after 48 hrs by DAPI-staining based assay. The class given is functional. The method, boiled down:
as §3

In data set [6] the test system is A2780. Nature of the data set: Cell cycle arrest in cisplatin-sensitive human A2780 cells assessed as accumulation at G0/G1 phase at 5 to 10 uM after 48 hrs by DAPI-staining based assay. The class given is functional. Put shortly: as §3
Another data set has as its system ARPE-19. Put plainly: Cytotoxicity against human ARPE19 cells measured after 96 hrs by MTT assay. The class given is cell-based. The settings on record: ARPE-19, 96 h. The method, boiled down:
as §1
For orientation: Tetrazolium assays rely on reduction of a dye to a coloured formazan, in cell work by metabolically active cells.

The nature of data set [7]: Selectivity index, ratio of IC50 for human ARPE19 cells to IC50 for cisplatin-sensitive human A2780 cells. The class given is toxicity. Conditions: ARPE19 cells versus cisplatin-sensitive A2780 cells, read-out: Ratio IC50.
For another data set, the species on record is Homo sapiens. Described as §2. The class given is functional. The method, boiled down:
as §1

Data set [8] has as its system A2780. Nature of the data set: Cell cycle arrest in cisplatin-sensitive human A2780 cells assessed as increase in accumulation at sub-G0/G1 phase at 10 to 60 uM after 48 hrs by DAPI-staining based assay. The class given is functional. Put shortly:
as §3

Data set [9] deals with A2780. Nature of the data set: Cell cycle arrest in cisplatin-sensitive human A2780 cells assessed as accumulation at G0/G1 phase at 10 to 60 uM after 48 hrs by DAPI-staining based assay. The class given is functional. Put shortly:
as §3

The structures appear in SMILES notation. Calls of active or inactive are those of the source. No cut-off for these calls is given here. Some results are limits rather than exact numbers.

Take `CC1=C(CO[Si](C)(C)C(C)(C)C)C(=O)O[C@@H]([C@@H](C)[C@H]2CC[C@H]3[C@@H]4C[C@H]5O[C@]56[C@@H](O)C=CC(=O)[C@]6(C)[C@H]4CC[C@]23C)C1`: the results for the selectivity ratio in data set [1] and in [7] were 0.1 and 0.3, respectively. Also, the IC50 with A2780 [2] was 47.5 nM; in data set [3], over 100 nM; in the data set on ARPE-19, 12.4 nM. The outcome with A2780 [4] was Active. Also, in the data set with A2780 [5], the Activity result is “Dose-dependent effect”. The outcome with A2780 [6] was inactive.
In the case of `CC1=C(CO[Si](C)(c2ccccc2)c2ccccc2)C(=O)O[C@@H]([C@@H](C)[C@H]2CC[C@H]3[C@@H]4C[C@H]5O[C@]56C(O[Si](C)(c5ccccc5)c5ccccc5)C=CC(=O)[C@]6(C)[C@H]4CC[C@]23C)C1` (stereo partly drawn), the result in the data set listed under Homo sapiens was inactive.
Consider `CCCCCC[Si](CCCCCC)(CCCCCC)OCC1=C(C)C[C@H]([C@@H](C)[C@H]2CC[C@H]3[C@@H]4C[C@H]5O[C@]56C(=O)C=CC(=O)[C@]6(C)[C@H]4CC[C@]23C)OC1=O`, for which the outcome in the data set with A2780 [2] and in the data set listed under Homo sapiens was inactive.
With `CC1=C(CO[Si](C)(C)C(C)(C)C)C(=O)O[C@@H]([C@@H](C)[C@H]2CC[C@H]3[C@@H]4C[C@H]5O[C@]56C(=O)C=CC(=O)[C@]6(C)[C@H]4CC[C@]23C)C1`, the selectivity ratio was found to be 11.3 in data set [1] and 97.7 in data set [7]. Also, the IC50 in the data set on A2780 [2] is 17 nM; in data set [3], over 100 nM; with ARPE-19 it was 1660 nM. For the same compound, the Activity entry in the data set on A2780 [5] was “Dose-dependent effect”. Also, in the data set on A2780 [8], the result was Active. Also, in the data set on A2780 [9], the result was inactive.
With `CCCCCC[Si](CCCCCC)(CCCCCC)OCC1=C(C)C[C@H]([C@@H](C)[C@H]2CC[C@H]3[C@@H]4C[C@H]5O[C@]56[C@@H](O)C=CC(=O)[C@]6(C)[C@H]4CC[C@]23C)OC1=O`, the result in the data set with A2780 [2] and in the data set filed under Homo sapiens was inactive.
In the case of `CCC[Si](CCC)(CCC)OCC1=C(C)C[C@H]([C@@H](C)[C@H]2CC[C@H]3[C@@H]4C[C@H]5O[C@]56[C@@H](O)C=CC(=O)[C@]6(C)[C@H]4CC[C@]23C)OC1=O`, the selectivity ratio worked out at 8.3 in [1] and 0.9 in data set [7]. Further, the IC50 in the data set with A2780 [2] was found to be 32 nM; in [3], 3.6 nM; in the data set on ARPE-19, 30 nM.
In the same order, the values of `CC1=C(CO[Si](C)(c2ccccc2)c2ccccc2)C(=O)O[C@@H]([C@@H](C)[C@H]2CC[C@H]3[C@@H]4C[C@H]5O[C@]56[C@@H](O)C=CC(=O)[C@]6(C)[C@H]4CC[C@]23C)C1` are 2.5, 3.2, 22 nM, 28.3 nM and 70 nM.
Take `CCC[Si](CCC)(CCC)OCC1=C(C)C[C@H]([C@@H](C)[C@H]2CC[C@H]3[C@@H]4C[C@H]5O[C@]56[C@@H](O[Si](CCC)(CCC)CCC)C=CC(=O)[C@]6(C)[C@H]4CC[C@]23C)OC1=O`: the outcome in the data set with A2780 [2] and in the data set filed under Homo sapiens was inactive.

For orientation: IC50 means the point on the concentration scale where inhibition reaches its midpoint. A higher IC50 goes with lower potency.

The record behind these values is ChEMBL document CHEMBL4350962, “Expanding the Chemical Space of Withaferin A by Incorporating Silicon To Improve Its Clinical Potential on Human Ovarian Carcinoma Cells” (J Med Chem, 2019).
